{"data": "Results pooled from the literature", "AMY2": "Pancreatic alpha-amylase (AMY2, Sus scrofa, UniProt P00690)", "SIRT2": "NAD-dependent protein deacetylase sirtuin-2 (SIRT2, Homo sapiens, UniProt Q8IXJ6)", "HSD11B2": "11-beta-hydroxysteroid dehydrogenase type 2 (HSD11B2, Homo sapiens, UniProt P80365)", "Maoa": "Amine oxidase [flavin-containing] A (Maoa, Rattus norvegicus, UniProt P21396)", "note": "Each line is one published result; the experiments were not run side by side."}
{"Structure (SMILES)": "COc1cc(C=CC(=O)CC(c2ccc(N(C)C)cc2)n2ccnc2)ccc1O (centres unmarked)", "target": "AMY2", "effect on": "enzyme activity", "action": "inhibitor", "method": "absorbance", "tested at": "5 µg/mL", "inhibition [%]": 77}
{"Structure (SMILES)": "C[C@H]1O[C@H](O[C@H]2[C@H](O)[C@@H](O)[C@@H](O[C@H]3[C@H](O)[C@@H](O)C(O)O[C@@H]3CO)O[C@@H]2CO)[C@H](O)[C@@H](O)[C@@H]1N[C@H]1C=C(CO)[C@@H](O)[C@H](O)[C@H]1O (some centres unmarked)", "target": "AMY2", "effect on": "enzyme activity", "action": "inhibitor", "tested at": "30 µg/mL", "inhibition [%]": 32.1}
{"Structure (SMILES)": "CCCCCCCCCCCCNC(=O)CCCCC[C@H](NC(=O)OCc1ccccc1)C(=O)N[C@@H](Cc1c[nH]c2ccccc12)C(=O)NC(C)C", "target": "SIRT2", "effect on": "enzyme activity", "action": "inhibitor", "tested at": "100 µM", "inhibition [%]": 29}
{"Structure (SMILES)": "O=C(NC1CCC1)[C@H](Cc1c[nH]c2ccccc12)NC(=O)[C@H](CCCCNC(=S)NCc1n[nH]c(=S)o1)NS(=O)(=O)c1cccc(F)c1", "target": "SIRT2", "effect on": "enzyme activity", "action": "inhibitor", "tested at": "30 µM", "inhibition [%]": 11}
{"Structure (SMILES)": "COc1cc(C=Cc2cc(-c3ccccc3)nc(O)n2)ccc1O", "target": "AMY2", "effect on": "enzyme activity", "action": "inhibitor", "method": "absorbance", "tested at": "1.25 µg/mL", "inhibition [%]": 58.1}
{"Structure (SMILES)": "CCOCCOCCOCCNC(=S)NCCCC[C@H](NS(C)(=O)=O)C(=O)N[C@H](C)C(=O)N[C@@H](CCCNC(=N)N)C(N)=O", "target": "SIRT2", "effect on": "enzyme activity", "action": "inhibitor", "tested at": "100 µM", "inhibition [%]": 13}
{"Structure (SMILES)": "Cc1cccc(N(O)N=Nc2ccc(S(=O)(=O)Nc3onc(C)c3C)cc2)c1", "target": "AMY2", "effect on": "enzyme activity", "action": "inhibitor", "tested at": "180 µg/mL", "inhibition [%]": 36.8}
{"Structure (SMILES)": "CCOCCOCCNC(=S)NCCCC[C@H](NS(C)(=O)=O)C(=O)N[C@H](C)C(=O)N[C@@H](CCCNC(=N)N)C(N)=O", "target": "SIRT2", "effect on": "enzyme activity", "action": "inhibitor", "tested at": "100 µM", "inhibition [%]": 16}
{"Structure (SMILES)": "CCC(C)(C)C(=O)O[C@H]1C[C@@H](C)C=C2C=C[C@H](C)[C@H](CC[C@@H]3C[C@@H](O)CC(=O)O3)[C@H]21", "target": "HSD11B2", "effect on": "enzyme activity", "action": "inhibitor", "tested at": "20 µM", "setting": "lysate", "inhibition [%]": "< 40"}
{"Structure (SMILES)": "COc1cc(C=Cc2cc(-c3ccc(N(C)C)cc3)nc(O)n2)ccc1O", "target": "AMY2", "effect on": "enzyme activity", "action": "inhibitor", "method": "absorbance", "tested at": "1.25 µg/mL", "inhibition [%]": 50.3}
{"Structure (SMILES)": "Cc1noc(NS(=O)(=O)c2ccc(N=NN(C)O)cc2)c1C", "target": "AMY2", "effect on": "enzyme activity", "action": "inhibitor", "tested at": "120 µg/mL", "inhibition [%]": 42.1}
{"Structure (SMILES)": "CCCCCCCCCCCCNC(=S)NCCCC[C@H](NC(=O)OCc1ccccc1)C(=O)N[C@@H](Cc1c[nH]c2ccccc12)C(=O)N[C@@H](CC(N)=O)C(N)=O", "target": "SIRT2", "effect on": "enzyme activity", "action": "inhibitor", "tested at": "100 µM", "inhibition [%]": 16}
{"Structure (SMILES)": "COc1cc(C=CC(=O)CC(c2ccc([N+](=O)[O-])cc2)n2ccnc2)ccc1O (centres unmarked)", "target": "AMY2", "effect on": "enzyme activity", "action": "inhibitor", "method": "absorbance", "tested at": "5 µg/mL", "inhibition [%]": 75.6}
{"Structure (SMILES)": "CN(O)N=Nc1ccc(S(=O)(=O)Nc2nccs2)cc1", "target": "AMY2", "effect on": "enzyme activity", "action": "inhibitor", "tested at": "300 µg/mL", "inhibition [%]": 78.9}
{"Structure (SMILES)": "CC(=S)NCCCC[C@H](NC(=O)OCc1ccccc1)C(=O)N[C@@H](Cc1c[nH]c2ccccc12)C(=O)N[C@@H](CCCNC(=N)N)C(N)=O", "target": "SIRT2", "effect on": "enzyme activity", "action": "inhibitor", "tested at": "1 µM", "inhibition [%]": 20}
{"Structure (SMILES)": "CCCCNC(=S)NCCCC[C@H](NS(=O)(=O)c1cccc(F)c1)C(=O)N[C@@H](Cc1c[nH]c2ccccc12)C(=O)NC1CCC1", "target": "SIRT2", "effect on": "enzyme activity", "action": "inhibitor", "tested at": "1 µM", "inhibition [%]": 32}
{"Structure (SMILES)": "CN1CC(Oc2cnc(C#N)cc2-c2ccn3nc(NC(=O)C4CC4)cc3c2)C1", "target": "Receptor-interacting serine/threonine-protein kinase 1 (RIPK1, Homo sapiens, UniProt Q13546)", "effect on": "enzyme activity", "action": "inhibitor", "tested at": "1 µM", "inhibition [%]": -4}
{"Structure (SMILES)": "Cc1ccc(N(O)N=Nc2ccc(S(=O)(=O)Nc3onc(C)c3C)cc2)cc1", "target": "AMY2", "effect on": "enzyme activity", "action": "inhibitor", "tested at": "180 µg/mL", "inhibition [%]": 42.1}
{"Structure (SMILES)": "Oc1cccc(Nc2nc(-c3ccc(F)cc3F)cs2)c1", "target": "Maoa", "effect on": "cell-free assay", "tested at": "10 µM", "inhibition [%]": 14.4}
{"Structure (SMILES)": "Cc1ccc(N(O)N=Nc2ccc(S(=O)(=O)Nc3cc(C)on3)cc2)cc1", "target": "AMY2", "effect on": "enzyme activity", "action": "inhibitor", "tested at": "300 µg/mL", "inhibition [%]": 78.9}
{"Structure (SMILES)": "O=C(c1ccc(F)cc1)N(Cc1ccccc1)C1CCCCC1", "target": "Muscarinic acetylcholine receptor M2 (CHRM2, Homo sapiens, UniProt P08172)", "effect on": "cell-free assay", "tested at": "10 µM", "inhibition [%]": 16}
{"Structure (SMILES)": "CCN(O)N=Nc1ccc(S(=O)(=O)Nc2nccs2)cc1", "target": "AMY2", "effect on": "enzyme activity", "action": "inhibitor", "tested at": "300 µg/mL", "inhibition [%]": 63.2}
{"Structure (SMILES)": "CN(CCOc1ccc(CC2SC(=O)NC2=O)cc1)c1ccccn1 (centres unmarked)", "target": "HSD11B2", "effect on": "enzyme activity", "action": "inhibitor", "tested at": "20 µM", "setting": "lysate", "inhibition [%]": "< 40"}
{"Structure (SMILES)": "O=C(O)CN1CCN(CC(=O)O)CCN(CC(=O)O)CC1", "target": "Hydroxyacylglutathione hydrolase, mitochondrial (Homo sapiens, UniProt Q16775)", "effect on": "cell-free assay", "tested at": "500 µM", "inhibition [%]": 5.98}
{"Structure (SMILES)": "O=C(NC1CCC1)[C@H](Cc1c[nH]c2ccccc12)NC(=O)[C@H](CCCCNC(=S)NCc1cc(O)no1)NS(=O)(=O)c1cccc(F)c1", "target": "SIRT2", "effect on": "enzyme activity", "action": "inhibitor", "tested at": "30 µM", "inhibition [%]": 13}
{"Structure (SMILES)": "O=C(c1ccc(Cl)cc1)N(Cc1ccccc1)C1CCCCC1", "target": "Maoa", "effect on": "cell-free assay", "tested at": "10 µM", "inhibition [%]": 5.1}
{"Structure (SMILES)": "CCCCc1oc2ccccc2c1C(=O)c1cc(I)c(OCCN(CC)CC)c(I)c1", "target": "HSD11B2", "effect on": "enzyme activity", "action": "inhibitor", "tested at": "20 µM", "setting": "lysate", "inhibition [%]": "< 40"}
{"Structure (SMILES)": "CCCN(O)N=Nc1ccc(S(=O)(=O)Nc2cc(C)on2)cc1", "target": "AMY2", "effect on": "enzyme activity", "action": "inhibitor", "tested at": "120 µg/mL", "inhibition [%]": 31.6}
{"Structure (SMILES)": "CC/C(=N\\NC(=O)NCc1cccc(O)c1)c1ccc(O)c(C)c1O", "target": "Fibroblast growth factor receptor 3 (FGFR3, Homo sapiens, UniProt P22607, V555L)", "effect on": "enzyme activity", "action": "inhibitor", "tested at": "0.1 µM", "inhibition [%]": -0.1}
